Among the data in ChEMBL document CHEMBL3091395, “Discovery of Octahydroindenes as PAR1 Antagonists” (ACS Med Chem Lett, 2013) are IC50, viability and half-life values, retold here.

The target of series [1] is T1, Proteinase-activated receptor 1 (Homo sapiens, UniProt P25116).
T1 sequence (P25116 whole entry): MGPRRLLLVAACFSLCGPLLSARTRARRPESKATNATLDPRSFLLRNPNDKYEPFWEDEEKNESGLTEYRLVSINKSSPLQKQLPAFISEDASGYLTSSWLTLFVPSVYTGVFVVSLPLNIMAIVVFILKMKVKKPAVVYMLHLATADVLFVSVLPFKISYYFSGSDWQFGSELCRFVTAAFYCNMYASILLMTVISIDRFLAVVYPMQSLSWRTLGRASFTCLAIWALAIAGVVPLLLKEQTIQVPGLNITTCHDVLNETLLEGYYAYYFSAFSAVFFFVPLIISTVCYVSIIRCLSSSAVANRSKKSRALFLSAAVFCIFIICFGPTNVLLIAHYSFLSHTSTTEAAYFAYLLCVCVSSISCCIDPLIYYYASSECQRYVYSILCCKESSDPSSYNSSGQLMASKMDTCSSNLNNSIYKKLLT
The experiment in a line: Displacement of [3H]haTRAP from PAR1 in human platelet membranes after 60 mins by scintillation counting analysis. The class given is cell membranes. In outline:
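Radioligand binding to PAR1 using a tritiated peptide ligand, phenylalanine-arginine-cyclohexylalanine-homoarginine-[³H]-tyrosine-NH₂, reported as IC50. Each value is the average of three measurements. Racemic mixtures were tested without separation. Vorapaxar, synthesized in-house, was included as the reference standard.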
In general terms: Displacement assays read how much labelled ligand stays bound in the presence of the test substance.

The nature of series [2]: Cytotoxicity against human HepG2 cells assessed as ATP contents at 30 uM after 24 hrs relative to control. The class given is cell-based. Particulars: read-out: Activity. The method, boiled down:
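HepG2 cells were exposed to compound at 30 μM. Cellular ATP content was measured 24 h after compound addition and expressed as % of vehicle-treated control.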

Series [3] is described as follows: Metabolic stability in human liver microsomes assessed as time when 50% of compound remains. The following applies: read-out: Time. It is filed as ADME. (In general: Microsomes from liver hold many membrane-bound enzymes, among them those of drug oxidation.)
Series [4] can be described thus: Metabolic stability in rat liver microsomes assessed as time when 50% of compound remains. The class given is ADME. The following applies: read-out: Time.

`OC1C[C@@H]2CCCC[C@@H]2[C@H]1/C=C/c1ccc(-c2cccc(F)c2)cn1` (mixture of isomers) showed a concentration for half-maximal inhibition (IC50) in series [1] of 220 nM.

With `COC(=O)NC1C[C@@H]2CCCC[C@@H]2[C@H]1/C=C/c1ccc(-c2cccc(F)c2)cn1` (mixture of isomers), the IC50 in series [1] is 980 nM. This IC50 is about 4.5-fold higher than that of the compound before.

`COC1C[C@@H]2CCCC[C@@H]2[C@H]1/C=C/c1ccc(-c2cccc(F)c2)cn1` (mixture of isomers) gave an IC50 in series [1] of 67 nM.

In series [1], `O=C(NC1C[C@@H]2CCCC[C@@H]2[C@H]1/C=C/c1ccc(-c2cccc(F)c2)cn1)C1CC1` (mixture of isomers) had an IC50 of 230 nM. Against the preceding compound, the IC50 is about 3.4-fold higher.

Compound `CCOC(=O)NC1C[C@@H]2CCCC[C@@H]2[C@H]1/C=C/c1ccc(-c2cccc(F)c2)cn1` (mixture of isomers) returned a half-maximal inhibitory concentration (IC50) in series [1] of 2000 nM.

Regarding `CN(C1C[C@@H]2CCCC[C@@H]2[C@H]1/C=C/c1ccc(-c2cccc(F)c2)cn1)S(C)(=O)=O` (mixture of isomers), in series [2], the viability at 24 h, 30 µM was 95%. The same compound displayed a 50% inhibitory concentration (IC50) in series [1] of 1.3 nM. The half-life came to 2.5 min in series [3] and 2.2 min in series [4].

For `CC(=O)NC1C[C@@H]2CCCC[C@@H]2[C@H]1/C=C/c1ccc(-c2cccc(F)c2)cn1` (mixture of isomers), the IC50 in series [1] is 53 nM. In other words, the double-digit nanomolar range.

`Fc1cccc(-c2ccc(/C=C/[C@@H]3[C@H]4CCCC[C@H]4CC34OCCO4)nc2)c1` (racemic): in series [2], the viability at 24 h, 30 µM was 97%. The compound further yielded an IC50 in series [1] of 26 nM. The half-life was determined as 4.5 min in series [3] and 3.4 min in series [4].

In the case of `CC(C)(C)OC(=O)NC1C[C@@H]2CCCC[C@@H]2[C@H]1/C=C/c1ccc(-c2cccc(F)c2)cn1` (mixture of isomers), the IC50 in series [1] was 7800 nM.

Turning to `CC1(OC(N)=O)C[C@@H]2CCCC[C@@H]2[C@H]1/C=C/c1ccc(-c2cccc(F)c2)cn1` (mixture of isomers), in series [2], the viability at 24 h, 30 µM came to 99%. For the same compound, in series [1], the half-maximal inhibitory concentration (IC50) is 2.7 nM. The half-life was 4.3 min in series [3] and 5.8 min in series [4].

Consider `CC(=O)N(C)C1C[C@@H]2CCCC[C@@H]2[C@H]1/C=C/c1ccc(-c2cccc(F)c2)cn1` (mixture of isomers), for which the viability at 24 h, 30 µM in series [2] turned out to be 98%. Further, the half-inhibitory concentration (IC50) in series [1] is 5.4 nM. Further, the figures for the half-life in series [3] and in series [4] were 5.6 min and 5.2 min, respectively.

As for `CS(=O)(=O)OC1C[C@@H]2CCCC[C@@H]2[C@H]1/C=C/c1ccc(-c2cccc(F)c2)cn1` (mixture of isomers), the viability at 24 h, 30 µM in series [2] is 94%. In series [1], this compound displayed an IC50 of 6.4 nM. The half-life in series [3] is 3.5 min; in series [4] it was 6.5 min.

On to `CC1(O)C[C@@H]2CCCC[C@@H]2[C@H]1/C=C/c1ccc(-c2cccc(F)c2)cn1` (mixture of isomers), for which, in series [1], the IC50 was 33 nM.

In series [1], `O=C(Nc1ccccc1)OC1C[C@@H]2CCCC[C@@H]2[C@H]1/C=C/c1ccc(-c2cccc(F)c2)cn1` (mixture of isomers) gave an IC50 of 360 nM.

`O=C1NCC2(C[C@@H]3CCCC[C@@H]3[C@H]2/C=C/c2ccc(-c3cccc(F)c3)cn2)O1` (mixture of isomers): in series [2], the viability at 24 h, 30 µM came to 101%. Moreover, the half-maximal inhibitory concentration (IC50) in series [1] amounted to 8.6 nM. Besides, the half-life in series [3] was 4.4 min; in series [4], 6.7 min.

In series [1], `NC1C[C@@H]2CCCC[C@@H]2[C@H]1/C=C/c1ccc(-c2cccc(F)c2)cn1` (mixture of isomers) yielded a concentration for half-maximal inhibition (IC50) of 230 nM. In other words, the sub-micromolar range.

In turn, `O=C1C[C@@H]2CCCC[C@@H]2[C@H]1/C=C/c1ccc(-c2cccc(F)c2)cn1` (racemic) returned an IC50 in series [1] of 1100 nM.

In turn, `CC(=O)OC1C[C@@H]2CCCC[C@@H]2[C@H]1/C=C/c1ccc(-c2cccc(F)c2)cn1` (mixture of isomers) gave an IC50 in series [1] of 67 nM.

Regarding `Fc1cccc(-c2ccc(/C=C/[C@H]3C(OCc4ccccc4)C[C@@H]4CCCC[C@@H]43)nc2)c1` (mixture of isomers), in series [1], the half-maximal inhibitory concentration (IC50) was determined as 280 nM.

With `Fc1cccc(-c2ccc(/C=C/[C@H]3[C@H]4CCCC[C@H]4CC34OCCO4)nc2)c1` (racemic), the IC50 in series [1] was determined as 2100 nM.

Regarding `COC1(C)C[C@@H]2CCCC[C@@H]2[C@H]1/C=C/c1ccc(-c2cccc(F)c2)cn1` (mixture of isomers), the IC50 in series [1] is 43 nM.

Compound `Fc1cccc(-c2ccc(/C=C/[C@@H]3[C@H]4CCCC[C@@H]4CC34OCCO4)nc2)c1` (racemic) came in with an IC50 in series [1] of 470 nM.

Turning to `CN(C)C(=S)OC1C[C@@H]2CCCC[C@@H]2[C@H]1/C=C/c1ccc(-c2cccc(F)c2)cn1` (mixture of isomers), the IC50 in series [1] worked out at 120 nM.

On to `CS(=O)(=O)NC1C[C@@H]2CCCC[C@@H]2[C@H]1/C=C/c1ccc(-c2cccc(F)c2)cn1` (mixture of isomers), for which the IC50 in series [1] was 50 nM. Besides, the half-life was determined as 273 min in series [3] and 105 min in series [4].

As for `CCOC(=O)N[C@@H]1CC[C@@H]2[C@@H](C1)C[C@H]1C(=O)O[C@H](C)[C@H]1[C@H]2/C=C/c1ccc(-c2cccc(F)c2)cn1` [VORAPAXAR], the viability at 24 h, 30 µM in series [2] turned out to be 102%. In series [1], this compound showed an IC50 of 1.1 nM. The half-life in series [3] was determined as 83.2 min; in series [4], 32.4 min.

The term IC50 denotes the concentration that inhibits the measured activity by half.
